# Calls of active or inactive are those of the source. No cut-off for these calls is given here.
# Tests used:
# D(4) dopamine receptor = biological target: T1, D(4) dopamine receptor (Homo sapiens, UniProt P21917); assay: Displacement of [3H]spiperone from human D4.4 receptor expressed in CHO cells; format: cell-based
# T1 sequence (P21917 whole entry): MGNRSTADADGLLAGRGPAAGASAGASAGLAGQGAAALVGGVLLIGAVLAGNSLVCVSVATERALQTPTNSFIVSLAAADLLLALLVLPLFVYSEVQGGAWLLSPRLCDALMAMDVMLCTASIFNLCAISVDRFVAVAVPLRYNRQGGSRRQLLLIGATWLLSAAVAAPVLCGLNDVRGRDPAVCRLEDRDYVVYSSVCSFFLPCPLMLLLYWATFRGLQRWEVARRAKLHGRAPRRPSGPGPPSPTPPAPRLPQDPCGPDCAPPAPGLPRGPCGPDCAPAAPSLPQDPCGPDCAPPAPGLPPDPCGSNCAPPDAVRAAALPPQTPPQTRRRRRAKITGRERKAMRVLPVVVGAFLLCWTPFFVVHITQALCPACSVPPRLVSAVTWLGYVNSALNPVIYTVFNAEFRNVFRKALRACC
# Homo sapiens = organism: Homo sapiens; assay: Selectivity ratio of Ki for human D4.4 receptor to Ki for human D3 receptor
# D(2) dopamine receptor [1] = biological target: T2, D(2) dopamine receptor (Homo sapiens, UniProt P14416); assay: Displacement of [3H]spiperone from human D2 receptor expressed in CHO cells assessed as dissociation half life; format: cell-based
# T2 sequence (P14416 whole entry): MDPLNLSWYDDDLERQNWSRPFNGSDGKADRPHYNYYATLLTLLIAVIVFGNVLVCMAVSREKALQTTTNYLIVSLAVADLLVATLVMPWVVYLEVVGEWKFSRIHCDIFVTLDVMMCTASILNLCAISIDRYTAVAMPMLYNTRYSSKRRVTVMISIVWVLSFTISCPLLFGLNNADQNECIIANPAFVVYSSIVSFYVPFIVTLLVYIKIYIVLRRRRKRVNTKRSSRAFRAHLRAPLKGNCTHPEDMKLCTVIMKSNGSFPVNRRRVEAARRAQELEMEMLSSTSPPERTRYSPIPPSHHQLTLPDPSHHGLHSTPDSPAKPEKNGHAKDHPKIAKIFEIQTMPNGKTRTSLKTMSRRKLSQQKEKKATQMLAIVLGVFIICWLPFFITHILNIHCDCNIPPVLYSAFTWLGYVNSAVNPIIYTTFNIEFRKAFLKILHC
# D(2) dopamine receptor [2] = biological target: T2, D(2) dopamine receptor; assay: Displacement of [3H]spiperone from human D2short receptor expressed in CHO cells in presence of 100 mM sodium chloride; format: cell-based
# How it was run: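 Buffer was 50 mM Tris, 1.0 mM EDTA, 5.0 mM MgCl2, 100 μg/mL bacitracin and 5 μg/mL soybean trypsin inhibitor, pH 7.4, plus NaCl at a final 100 mM. Curves were fitted by sigmoidal nonlinear regression with a free Hill coefficient.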
# D(2) dopamine receptor [3] = biological target: T2, D(2) dopamine receptor; assay: Antagonist activity at human D2long receptor expressed in CHO10001 cells assessed as inhibition of agonist-stimulated [3H]thymidine incorporation into cells by mitogenesis assay; format: functional, cell-based
# D(1A) dopamine receptor = D(1A) dopamine receptor (Sus scrofa, UniProt P50130); assay: Displacement of [3H]SCH23390 from D1 receptor from porcine cerebral cortex homogenates; format: tissue-based
# Sequence of D(1A) dopamine receptor (P50130 whole entry): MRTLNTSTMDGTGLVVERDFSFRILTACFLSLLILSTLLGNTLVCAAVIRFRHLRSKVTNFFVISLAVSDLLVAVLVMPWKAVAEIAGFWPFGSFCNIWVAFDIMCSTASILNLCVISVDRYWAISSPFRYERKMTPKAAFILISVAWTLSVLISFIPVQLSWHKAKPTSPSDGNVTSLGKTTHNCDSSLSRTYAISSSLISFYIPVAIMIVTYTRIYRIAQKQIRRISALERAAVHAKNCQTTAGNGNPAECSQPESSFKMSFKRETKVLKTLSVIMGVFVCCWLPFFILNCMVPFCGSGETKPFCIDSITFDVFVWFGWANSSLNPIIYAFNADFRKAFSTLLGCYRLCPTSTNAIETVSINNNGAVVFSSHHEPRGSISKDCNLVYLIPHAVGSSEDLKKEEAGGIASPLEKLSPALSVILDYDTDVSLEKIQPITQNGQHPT
# How it was run: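 Porcine cerebral cortex homogenate membranes at 40–60 μg/mL protein (Lowry, BSA standard). Competition curves were fitted to a sigmoid by nonlinear regression, with log EC50 and Hill coefficient as free parameters.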
# D(2) dopamine receptor [4] = biological target: T2, D(2) dopamine receptor; assay: Displacement of [3H]spiperone from human D2short receptor expressed in CHO cells; format: cell-based
# D(3) dopamine receptor = D(3) dopamine receptor (Homo sapiens, UniProt P35462); assay: Displacement of [3H]spiperone from human D3 receptor expressed in CHO cells; format: cell-based
# Sequence of D(3) dopamine receptor (P35462 whole entry): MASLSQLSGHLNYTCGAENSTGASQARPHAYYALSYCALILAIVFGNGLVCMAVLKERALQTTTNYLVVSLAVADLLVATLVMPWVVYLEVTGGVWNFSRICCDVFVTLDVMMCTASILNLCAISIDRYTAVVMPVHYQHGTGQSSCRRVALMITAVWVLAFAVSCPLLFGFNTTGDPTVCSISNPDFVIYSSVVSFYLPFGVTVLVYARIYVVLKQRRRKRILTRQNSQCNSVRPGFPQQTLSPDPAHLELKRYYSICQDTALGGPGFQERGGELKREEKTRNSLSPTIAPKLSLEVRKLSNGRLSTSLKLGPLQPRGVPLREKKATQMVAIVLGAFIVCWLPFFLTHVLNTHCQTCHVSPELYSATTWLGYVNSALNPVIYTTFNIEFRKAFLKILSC
# D(2) dopamine receptor [5] = biological target: T2, D(2) dopamine receptor; assay: Displacement of [3H]spiperone from human D2long receptor expressed in CHO cells
Compound,Ki (D(4) dopamine receptor) [nM],Ratio Ki (Homo sapiens),T1/2 (D(2) dopamine receptor [1]) [h],Ki (D(2) dopamine receptor [2]) [nM],inhibition (D(2) dopamine receptor [3]),Ki (D(1A) dopamine receptor) [nM],Ki (D(2) dopamine receptor [4]) [nM],Ki (D(3) dopamine receptor) [nM],Ki (D(2) dopamine receptor [5]) [nM]
COc1cc(CN2CCN(c3ccccc3OC)CC2)ccc1OCCCc1cn(CCCCCCCCCCn2cc(CCCOc3ccc(CN4CCN(c5ccccc5OC)CC4)cc3OC)nn2)nn1,19,–,–,–,–,250,17,96,23
COc1cc(CN2CCN(c3ccccc3OC)CC2)ccc1OCc1cn(CCCCCCCCn2cc(COc3ccc(CN4CCN(c5ccccc5OC)CC4)cc3OC)nn2)nn1,5.4,5,–,–,–,210,25,31,16
COc1cc(CN2CCN(c3ccccc3OC)CC2)ccc1OCCCCc1cn(CCCCCCCCCCn2cc(CCCCOc3ccc(CN4CCN(c5ccccc5OC)CC4)cc3OC)nn2)nn1,11,–,–,–,–,300,8.2,74,17
COc1cc(CN2CCN(c3ccccc3OC)CC2)ccc1OCc1cn(CCOCCOCCn2cc(COc3ccc(CN4CCN(c5ccccc5OC)CC4)cc3OC)nn2)nn1,6.8,–,–,–,–,390,3.4,36,3.3
CCCCn1cc(COc2ccc(CN3CCN(c4ccccc4OC)CC3)cc2OC)nn1,3.3,80,–,–,–,2300,70,320,63
CCOCCn1cc(COc2ccc(CN3CCN(c4ccccc4OC)CC3)cc2OC)nn1,8.4,–,–,–,–,3800,100,440,68
COc1cc(CN2CCN(c3ccccc3OC)CC2)ccc1OCCCc1cn(CCOCCOCCOCCn2cc(CCCOc3ccc(CN4CCN(c5ccccc5OC)CC4)cc3OC)nn2)nn1,19,–,–,–,–,270,6.2,72,4.8
COc1cc(CN2CCN(c3ccccc3OC)CC2)ccc1OCCCc1cn(CCOCCOCCn2cc(CCCOc3ccc(CN4CCN(c5ccccc5OC)CC4)cc3OC)nn2)nn1,12,–,–,–,–,220,3.7,61,2.8

# Next, values leading:
Ki (D(4) dopamine receptor) [nM],Ratio Ki (Homo sapiens),T1/2 (D(2) dopamine receptor [1]) [h],Ki (D(2) dopamine receptor [2]) [nM],inhibition (D(2) dopamine receptor [3]),Ki (D(1A) dopamine receptor) [nM],Ki (D(2) dopamine receptor [4]) [nM],Ki (D(3) dopamine receptor) [nM],Ki (D(2) dopamine receptor [5]) [nM],Compound
7.2,80,2,35,Active,1500,–,–,–,CCCCn1cc(CCCOc2ccc(CN3CCN(c4ccccc4OC)CC3)cc2OC)nn1
13,–,–,–,–,2500,67,590,52,CCCCn1cc(CCCCOc2ccc(CN3CCN(c4ccccc4OC)CC3)cc2OC)nn1
14,–,–,–,–,400,32,230,36,CCCc1cn(CCCCCCCCn2cc(CCCOc3ccc(CN4CCN(c5ccccc5OC)CC4)cc3OC)nn2)nn1
12,–,–,–,–,980,–,–,–,COc1cc(CN2CCN(C)CC2)ccc1OCCCc1cn(CCCCCCCCn2cc(CCCOc3ccc(CN4CCN(c5ccccc5OC)CC4)cc3OC)nn2)nn1
15,5,2.17,12,Active,220,–,–,–,COc1cc(CN2CCN(c3ccccc3OC)CC2)ccc1OCCCc1cn(CCCCCCCCn2cc(CCCOc3ccc(CN4CCN(c5ccccc5OC)CC4)cc3OC)nn2)nn1
6.4,–,–,–,–,870,16,250,18,CCOCCn1cc(CCCOc2ccc(CN3CCN(c4ccccc4OC)CC3)cc2OC)nn1
19,–,–,–,–,480,–,–,–,COc1cc(CN2CCN(c3ccccc3OC)CC2)ccc1OCCCc1cn(CCCCCCCCn2cc(CCCOc3ccc(CN4CCN(C5CCCCC5)CC4)cc3OC)nn2)nn1

# Source: ChEMBL document CHEMBL1799971, “Bivalent dopamine D2 receptor ligands: synthesis and binding properties” (J Med Chem, 2011)
